ABHD5-PLIN5 inh = inhibitors of human ABHD5-perilipin-5 interaction; Split G. princeps luciferase complementation, luminescence, 4 h; inhibition, % at 4 µM; 360,000 compounds, 0.78% hits;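 active = inhibition above the mean inhibition across every tested compound plus 3 SD, cut at about 22% in these data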
PRMT1 inh = blocks human protein arginine methyltransferase 1 | recombinant PRMT1, activity-based probe fluorescence polarization | inhibition, % at 2.79 µM | 370,000 compounds, 1.3% hits | AID 652257;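 active = inhibition above about 21% made by adding two undisclosed values, limit read from the data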
core dimer inh = blocks dimerization of HCV core protein. TR-FRET GST/Flag-core106 dimerization, 1536-well. inhibition, % at 5 µM. 300,000 compounds, 0.33% hits. AID 1899;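 active = inhibition above the mean of all tested compounds plus 3 SD, set per screening campaign, cut at about 45% in these data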
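assay system = GST-tagged and Flag-tagged HCV core protein residues 1-106 | controls = unlabelled core106 and no-GST-core106 wells | incubation = compound-protein-antibody incubation 4 h at 22.5 °C | probe or stimulus = Eu donor and XL665 acceptor anti-tag antibodies | read-out = % inhibition based on acceptor/donor emission ratio | signal = TR-FRET 671 and 617 nm emission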
APOBEC3A inh = inhibitors of human APOBEC3A DNA deaminase; inhibition, % at 20 µM; 330,000 compounds, 0.41% hits; recombinant A3A, FAM/TAMRA ssDNA deamination fluorescence; AID 493011;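 active = at least 40% inhibition at 20 µM here, with at most 30% in a related deaminase screen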
Target sequence (P31941 whole entry, looked up): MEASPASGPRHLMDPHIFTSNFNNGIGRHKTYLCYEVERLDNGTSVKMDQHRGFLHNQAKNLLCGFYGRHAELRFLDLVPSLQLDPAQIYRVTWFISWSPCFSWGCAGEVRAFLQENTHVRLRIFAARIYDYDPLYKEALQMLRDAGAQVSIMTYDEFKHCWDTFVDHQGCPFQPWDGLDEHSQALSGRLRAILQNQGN
HCV NS3 hel inh = inhibitors of Hepatitis C virus NS3 helicase. NS3 helicase DNA unwinding, Cy5 molecular beacon fluorescence. inhibition, % at 10.9 µM. 290,000 compounds, 0.56% hits. AID 1800;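 active = inhibition above the mean of all tested compounds plus 3 SD, set per campaign, cut at about 35% in these data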
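Assay system – hepatitis C virus NS3 helicase domain fragment enzyme · Buffer or medium – MOPS pH 6.5, MgCl2, DTT, Tween20, BSA · Reagent – Cy5/quencher beacon DNA duplex and ATP to start · Compound – single 10.9 µM dose · Timing – 1 h at 25 °C · Technique – Cy5 beacon fluorescence read at start and 1 h · Measure – % inhibition of unwinding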
A3G deaminase = blocks human APOBEC3G single-stranded DNA deamination. recombinant A3G, ssDNA deamination FAM/TAMRA fluorescence. inhibition, % at 20 µM. 330,000 compounds, 0.28% hits. AID 493012;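 active = inhibition of at least 40% at 20 µM, with no more than 30% in the related APOBEC3A deaminase screen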
Target sequence (Q9HC16 whole entry, looked up): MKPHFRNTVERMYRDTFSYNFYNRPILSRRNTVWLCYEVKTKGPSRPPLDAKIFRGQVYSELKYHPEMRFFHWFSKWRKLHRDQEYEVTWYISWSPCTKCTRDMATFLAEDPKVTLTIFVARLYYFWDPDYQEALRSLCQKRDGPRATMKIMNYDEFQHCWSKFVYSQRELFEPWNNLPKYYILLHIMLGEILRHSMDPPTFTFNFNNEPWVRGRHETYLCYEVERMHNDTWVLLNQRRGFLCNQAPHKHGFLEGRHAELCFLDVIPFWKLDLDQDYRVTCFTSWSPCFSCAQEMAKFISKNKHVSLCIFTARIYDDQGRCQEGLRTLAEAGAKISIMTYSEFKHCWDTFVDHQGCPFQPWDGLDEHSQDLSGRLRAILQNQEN
PRMT1 inh conf = confirmation of human PRMT1 inhibitors. recombinant His-PRMT1, activity-based probe fluorescence polarization. AID 687036. inhibition, % at 2.79 µM. shares compounds with PRMT1 inh. 3,300 compounds, 42% hits;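 active = mean inhibition across replicates above the hit cutoff derived for the earlier primary screen, cut at about 22% in these data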
Hits are given with their value; . = inactive; / = not tested or not shown. Compounds with a hit are over-represented: about 2.9% of the library has one in this group of screens.

SMILES	ABHD5-PLIN5 inh	PRMT1 inh	core dimer inh	APOBEC3A inh	HCV NS3 hel inh	A3G deaminase	PRMT1 inh conf
COc1cccc2c(SCC(=O)N/N=C/c3ccccc3)cc(C)nc12	.	47	.	.	.	.	.
CCCCC[C@@H]1[C@H]2[C@H]3C(=O)N(c4ccccc4)C(=O)[C@H]3CC(=O)[C@H]2[C@H](c2ccccc2)N1S(=O)(=O)c1ccc(C)cc1	.	.	/	/	/	/	/
O=C(O)c1ccc(NNC(=S)Nc2cc(C(F)(F)F)ccc2Cl)cc1	.	27	.	.	.	.	.
O=C(CSC1=NC(=O)C(c2ccccc2)C(=O)N1)Nc1ccccc1[N+](=O)[O-] (centres undefined)	.	.	.	.	.	.	/
C=CCOc1cccc(C2C(C(=O)c3ccc(C)o3)=C(O)C(=O)N2c2nccs2)c1 (centres undefined)	.	63	.	.	.	.	38
CCCCc1c(O)nc(SCC(=O)Nc2cccc3ccccc23)n(-c2ccccc2OC)c1=O	.	42	.	.	.	.	23
Cn1c(=O)c2[nH]c(-c3ccccc3Cl)c(O)c2n(C)c1=O	.	.	.	.	.	.	/
Cc1cccc2nc(CSc3nc4cc([N+](=O)[O-])ccc4s3)cn12	.	53	.	.	.	.	.
CC1(C)Cc2c(c(N3CCOCC3)nc3sc(C(=O)Nc4cccc(Cl)c4)c(N)c23)CO1	.	.	.	.	.	.	/
CC(=O)Nc1ccc(S(=O)(=O)NCC(=O)NNC(=O)COc2ccccc2Cl)cc1	.	25	.	.	/	.	22
NNc1nc2sc3c(c2c(=O)[nH]1)CCc1ccccc1-3	.	61	.	.	.	.	.
CCOC(=O)CSC(=S)NC(=O)c1ccc(OC)cc1	.	27.3	.	.	.	.	99.8
COc1cccc(/C=C/C(=O)c2ccc3c(c2)OCO3)c1OC	.	/	/	.	/	.	/
O=c1c2cc(F)ccc2sn1-c1ccccc1Cl	.	61	/	/	/	/	95
COc1cc(C2/C(=C(/O)c3ccccc3)C(=O)C(=O)N2c2ccccn2)ccc1O (centres undefined)	.	.	.	.	.	.	/
FC(F)(F)c1nc(=S)c2ccccc2[nH]1	.	32.6	/	/	.	/	25.0
Cc1[nH]c(SCC(=O)Nc2cc(S(C)(=O)=O)ccc2Cl)nc1Cc1ccccc1	.	26	/	.	/	.	.
CC1CCC(NC(=O)CCS(=O)(=O)c2ccc3c(c2)CCN3C(=O)C2CC2)CC1 (centres undefined)	.	.	.	.	.	.	/
CCOc1ccc(OCCC(=O)N(CC)CC(=O)Nc2ccccc2OC)cc1	.	.	/	/	/	/	/
COC(=O)c1ccccc1NC(=O)c1cc[n+]([O-])cc1	.	.	.	.	.	.	/
Cc1ccc(C2C(C(=O)c3cccs3)=C(O)C(=O)N2c2nnc(C)s2)cc1 (centres undefined)	.	69	.	.	.	.	36
CC(=O)Nc1ccc(-c2csc(NNC(=O)c3ccccc3)n2)cc1	.	26	.	.	.	.	.
COc1ccc(-c2n[nH]c(=S)n2-c2cc(OC)ccc2OC)cc1	.	.	.	.	.	.	/
Cc1cc(C(=O)Nc2ccc(Nc3ccccc3)cc2)ccc1[N+](=O)[O-]	.	28	.	.	.	.	.
CCOc1ccc(C(=S)N2CCN(C)CC2)cc1	.	28	.	.	.	.	33
SMILES	ABHD5-PLIN5 inh	PRMT1 inh	core dimer inh	APOBEC3A inh	HCV NS3 hel inh	A3G deaminase	PRMT1 inh conf
CC1CCC2(CC1)NC(=O)N(CC(=O)N1CCN(c3ccccc3)CC1)C2=O (centres undefined)	.	.	/	.	/	.	/
COc1cccc(C2C(C(=O)c3ccc(C)o3)=C(O)C(=O)N2c2cc(C)on2)c1 (centres undefined)	.	.	.	.	.	.	/
C=CCn1c(-c2cccc(OCC)c2)n[nH]c1=S	.	.	.	.	.	.	/
CCOC(=O)COn1c(-n2nc(C)cc2C)nc2ccccc2c1=O	.	.	.	.	.	.	/
CCOC(=O)c1cc2c(ccn2C)n1Cc1ccccc1C	.	.	.	.	.	.	/
O=C(CSc1nc(NS(=O)(=O)c2ccccc2)cc(=O)[nH]1)Nc1ccccc1Cl	.	29	/	.	.	.	.
O=C(c1nnsc1S(=O)c1ccc(Cl)cc1)N1CCOCC1 (centres undefined)	73	54	/	.	.	.	66
CC(C)(C)C(=O)c1c(N)[nH]c(C(=O)c2ccccc2)c1-c1ccc([N+](=O)[O-])cc1	/	.	/	/	/	/	/
CSCCC(NC(=O)c1cccc(C)c1)C(=O)NCc1cccs1 (centres undefined)	.	.	/	.	/	.	/
COC(=O)c1ccc2nc(-c3ccco3)c(Cc3cccc(Cl)c3)n2c1	.	25	/	/	/	/	.
CC1=CC(=O)C(C2CCCCC2)=C/C1=N\OS(=O)(=O)c1ccccc1	/	51	/	/	/	/	.
CSCC[C@H](NC(=O)OC(C)(C)C)C(=O)N1CCC(C(=O)N[C@@H](C)C(=O)NC(C)c2ccccc2)CC1 (some centres undefined)	.	.	.	.	.	.	/
CCN=C1NC(c2ccc(C(F)(F)F)cc2)C(C(=O)OC)=C(C)N1Cc1ccccc1C(F)(F)F (centres undefined)	/	.	/	/	/	/	/
Nc1nc(-c2ccc3c(c2)OCCO3)cs1	.	.	.	.	.	.	/
CN(C(=O)c1ccc(F)cc1)c1ccc(OCC(=O)Nc2ccccc2C(=O)O)cc1	.	.	/	.	/	.	/
Cc1ccc(/C=C/C(=O)OCc2nc(N)nc(Nc3ccccc3C)n2)o1	.	34	.	.	.	.	.
O=C(/C=C/c1ccc(-c2ccccc2[N+](=O)[O-])o1)c1ccc(Br)cc1	.	.	.	.	.	.	/
O=C(NC1CCN(Cc2ccccc2)C1)c1cccc(S(=O)(=O)N2CCOCC2)c1 (centres undefined)	.	.	/	.	/	.	/
O=C(NC(c1ccc(-c2ccccc2)cc1)c1cnccn1)C1CCN(Cc2ccc3c(c2)OCO3)CC1 (centres undefined)	.	.	/	/	/	/	/
Cc1cc2cc(C(c3nnnn3Cc3ccco3)N3CCc4ccccc43)c(=O)[nH]c2cc1C (centres undefined)	.	.	.	.	.	.	/
O=S(=O)(NC1CCN(S(=O)(=O)c2c(F)cccc2F)CC1)c1ccc2c(c1)OCCO2	.	.	/	.	/	.	/
Clc1ccc2nc(-c3ccco3)c(Cc3ccsc3)n2c1	49	47	/	/	/	/	23
CC1(C)Cc2[nH]c(=S)c(C#N)cc2CO1	.	41	.	.	.	.	24
CC/C(=C/c1sc2ccccc2[n+]1CC)SC	.	66	.	.	.	.	.
COC(=O)/C(C#N)=C/c1ccc(-c2ccc(S(N)(=O)=O)cc2)o1	.	.	.	.	.	.	/
O=C(NCc1ccccn1)C1Nc2ccc(OC(F)(F)F)cc2C2C=CCC12 (centres undefined)	.	34	.	.	/	.	.
O=c1c2ccccc2sn1-c1cc(S(=O)(=O)N2CCOCC2)ccc1N1CCCC1	.	88	.	.	.	.	80
c1ccc2c(c1)-c1nc3ccccc3cc1C2N1CCCCC1 (centres undefined)	.	.	/	/	/	/	/
